# Test results from PubChem BioAssay.
# Calls of active or inactive are those of the source.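 How the source made its calls, unless noted: active means fluorescence slope after compound addition differing from the mean of all tested samples at 99.7% confidence, mostly higher but some lower; inactive means the rest.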
# Legend:
# [1] = inhibitors of TNFa-induced NFkB p65 translocation, primary screen, imaging, HUVEC, MLSMR starter and 10KST1 sets (AID 438;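 active means inhibition above 20% together with a positive visual image hit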;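 further: compound added about 3h40 before a 20 min TNFalpha stimulation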;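 on inhibition: signal is the nuclear over cytoplasmic p65 intensity ratio per well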); conditions: HUVEC TNFa-induced p65 nuclear translocation; cell count: measured here: nuclei count (cytotoxicity indicator), at 2.08 µM; inhibition: at 2 µM, stronger effect = higher value, 0% TNFa-plus-vehicle, 100% no-TNFa wells
# [2] = inhibitors of E-selectin induction by TNFa, primary screen, imaging, HUVEC, immunofluorescence, MLSMR starter and 10KST1 sets (AID 487;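 active means visually confirmed hit in the image check and inhibition above 20%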;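 on inhibition: signal is fraction of cell area covered by stained E-selectin grains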;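 on nuclei count: 100% = median nuclei count of all wells on the same plate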); conditions: HUVEC TNFalpha-induced E-selectin immunofluorescence imaging, at 2 µM; inhibition: stronger effect = higher value; nuclei count: measured here: cell number, toxicity
# [3] = DUSP6 inhibitors restoring Erk phosphorylation by chemical complementation, primary imaging in DUSP6-transfected HeLa (AID 609;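 active means compounds giving at least 50% inhibition in the cell-based MKP-3 phosphatase rescue imaging test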;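 on inhibition: phospho-Erk level distribution per well compared with pooled transfected vehicle control wells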); conditions: HeLa MKP-3 transfected, phospho-Erk imaging KS statistic, at 10 µM, cells stimulated with TPA for 15 min
# [4] = target: Dual specificity protein phosphatase 6 (Homo sapiens) (UniProt Q16828); test: as above; conditions: HeLa MKP-3 transfected, phospho-Erk imaging KS statistic; at 10 µM; stronger effect = higher value; cells stimulated with TPA for 15 min
# Chain of Dual specificity protein phosphatase 6 (Homo sapiens) (Q16828 whole entry, looked up): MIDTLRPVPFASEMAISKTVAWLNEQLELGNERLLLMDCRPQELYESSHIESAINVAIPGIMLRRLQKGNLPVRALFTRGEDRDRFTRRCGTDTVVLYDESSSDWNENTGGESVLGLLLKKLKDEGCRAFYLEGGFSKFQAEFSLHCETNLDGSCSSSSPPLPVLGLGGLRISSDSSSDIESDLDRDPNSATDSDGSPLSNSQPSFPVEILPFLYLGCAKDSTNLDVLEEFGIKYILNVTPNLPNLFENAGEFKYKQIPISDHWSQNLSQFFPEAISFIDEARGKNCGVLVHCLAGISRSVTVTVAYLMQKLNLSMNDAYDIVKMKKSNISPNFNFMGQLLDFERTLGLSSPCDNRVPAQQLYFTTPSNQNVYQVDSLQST
# [5] = target: Voltage-gated potassium channel subunit beta-2 (Rattus norvegicus) (UniProt P62483); test: KvBeta enzyme negative modulators, primary screen, biochemical, NADPH fluorescence (AID 622;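 active means fluorescence slope higher than the sample average by over 3 SD, cut at about -0.22 in these data, passing the limit was not always enough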;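 further: slope of raw intensity against log time taken from 70 to 1610 s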); conditions: recombinant KvBeta, 4-cyanobenzaldehyde reduction, at 10 µM, stronger effect = higher value
# Chain of Voltage-gated potassium channel subunit beta-2 (Rattus norvegicus) (P62483 whole entry, looked up): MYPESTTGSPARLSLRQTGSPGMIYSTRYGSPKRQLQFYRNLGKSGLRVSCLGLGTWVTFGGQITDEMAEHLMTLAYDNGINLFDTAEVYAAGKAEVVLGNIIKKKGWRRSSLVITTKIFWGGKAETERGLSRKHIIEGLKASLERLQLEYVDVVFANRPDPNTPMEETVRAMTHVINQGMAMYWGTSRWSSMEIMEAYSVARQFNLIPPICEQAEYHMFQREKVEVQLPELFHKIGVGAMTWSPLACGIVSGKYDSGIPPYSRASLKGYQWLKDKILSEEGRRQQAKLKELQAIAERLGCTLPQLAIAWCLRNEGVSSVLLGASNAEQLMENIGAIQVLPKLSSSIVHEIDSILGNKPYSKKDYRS
# [6] = target: Voltage-gated potassium channel subunit beta-2 (Rattus norvegicus) (UniProt P62483); test: KvBeta positive modulators, primary screen, biochemical, NADPH fluorescence (AID 623;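 active means NADPH fluorescence slope more negative than the mean of all samples by about 3 SD, 99.7% confidence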;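 further: fluorescence intensity change per second fitted from 20 to 320 s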); conditions: Recombinant KvBeta, NADPH fluorescence decrease slope, 10 min; at 10 µM; stronger effect = lower value
# [7] = target: Muscarinic acetylcholine receptor M4 (Homo sapiens) (UniProt P08173); test: compounds altering M4/GIRK thallium flux, either direction, primary screen, M4 allosteric agonist project, cell-based, HEK293 M4/GIRK, BTC-AM (AID 625); conditions: at 10 µM, actives lie on both sides;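 further: thallium influx through GIRK channels coupled to M4 in HEK293 cells with BTC-AM dye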
# Chain of Muscarinic acetylcholine receptor M4 (Homo sapiens) (P08173 whole entry, looked up): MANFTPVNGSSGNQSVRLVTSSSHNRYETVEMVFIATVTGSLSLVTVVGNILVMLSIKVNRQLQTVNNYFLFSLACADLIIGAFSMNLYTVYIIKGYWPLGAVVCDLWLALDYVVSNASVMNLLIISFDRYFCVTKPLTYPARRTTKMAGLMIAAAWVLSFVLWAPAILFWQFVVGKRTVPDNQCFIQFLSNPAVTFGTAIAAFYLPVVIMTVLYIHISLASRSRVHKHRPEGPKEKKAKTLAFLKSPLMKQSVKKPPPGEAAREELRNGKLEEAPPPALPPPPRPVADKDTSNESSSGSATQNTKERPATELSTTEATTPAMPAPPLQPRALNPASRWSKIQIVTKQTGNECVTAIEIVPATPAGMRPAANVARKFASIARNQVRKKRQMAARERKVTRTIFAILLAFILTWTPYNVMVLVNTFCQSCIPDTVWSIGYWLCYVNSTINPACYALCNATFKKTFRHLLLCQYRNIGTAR
# Procedure, shortened: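 System: HEK293 cells with M4 receptor and GIRK channels | Incubation: Cells overnight at 37 °C, BTC-AM loading 1 h, reads 2 min total | Technique: Kinetic BTC-AM fluorescence sampled at 1 Hz, 10 s pre-addition baseline | Measure: Post-addition slope, 15–24 s, of baseline-normalized fluorescence | Control set: Carbachol positive, DMSO negative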
# [8] = inhibitors of larval lipid processing in zebrafish, primary screen, whole organism, PED6 fluorescence, gall bladder and intestine (AID 686;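 active means a full or partial loss of lipid-probe fluorescence in the fish gall bladder, intestine or both, judged by eye; inactive means no fluorescence loss, or compound toxic to the fish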;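 further: larvae 5 to 7 days old with five fish per well; signal comes from phospholipase A2 cleavage of quenched PED6 carried via bile; overnight exposure to compound and PED6 before scoring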); conditions: Zebrafish larvae PED6 lipid processing, fluorescence scoring; screened at 20 µM (by protocol)
# Procedure, shortened: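 Test system – live zebrafish larvae aged 5-7 days, whole organism · Buffer or medium – E3 fish medium · Reagent – quenched phospholipase substrate PED6, 100 nM final, ingested by larvae · Doses – 20 µM single dose · Incubation – overnight compound and PED6 incubation · Technique – visual fluorescence microscopy scoring of gall bladder, gut · Read-out basis – visual per-well fluorescence inhibition score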
# [9] = inhibitors of Chlamydomonas gravitaxis, primary screen, whole organism, Chlamydomonas reinhardtii, WT vs cilia-less mutant, absorbance, 96-well (AID 463189;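 active means inhibition at or above 50% relative to wild type and mutant plate controls; inactive means inhibition below 50%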;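 further: 0% = wild type cc124 cells in DMSO and 100% = ciliumless bld1 mutant cells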); conditions: OD600 absorbance, 2 days, at 10 µM, stronger effect = higher value
# [10] = measured here: cell density z-score
# [11] = measured here: nuclear c-Myc green intensity z-score
# [12] = measured here: nuclear pErk red intensity z-score, stronger effect = higher value
Structure (SMILES),cell count [1],inhibition [1],inhibition [2],nuclei count [2] [%],"z-score [3, 10]","z-score [3, 11]","z-score [3, 12]",inhibition [4],fluorescence slope [5],NADPH fluorescence slope [6],fluorescence slope [7],outcome [8],inhibition [9]
CCOC(=O)CNC(=O)CNC(=O)c1ccc(OCC(C)C)cc1,694,2.1% (inactive),-9.7% (inactive),146,0.797,0.341,0.093,-5.81% (inactive),-0.458 (inactive),-5.4e-05 (inactive),0.00522 (inactive),inactive,-6.07% (inactive)
Cc1ccc2[nH]c3c(c2c1)CN(C(=O)CN1CC(C)OC(C)C1)CC3 (stereo unspecified),409,-6.9% (inactive),-299% (inactive),169,1.01,0.157,-0.0941,3.42% (inactive),-0.466 (inactive),-0.000107 (inactive),0.00334 (inactive),inactive,26.6% (inactive)
COC(=O)c1cc(Br)c(=O)n(Cc2ccco2)c1,518,-0.8% (inactive),34.7% (inactive),159,-0.341,0.91,-1.02,1.9e-07% (inactive),-0.411 (inactive),-3.2e-05 (inactive),0.00519 (inactive),inactive,-6.69% (inactive)
CC1(C)CC(=O)C(C=Nc2ccc(Cl)cn2)=C(O)C1,493,-2.2% (inactive),-68.2% (inactive),114,0.174,-1.57,0.727,15.9% (inactive),-0.464 (inactive),-2.5e-06 (inactive),0.0108 (inactive),inactive,35.7% (inactive)
Cc1cc(=O)oc2c(CN3CCCCC3)c(O)c(Cl)cc12,703,-7.3% (inactive),-40.4% (inactive),146,0.085,0.889,-2.46,7.83% (inactive),-0.0387 (inactive),-0.000132 (inactive),0.0046 (inactive),inactive,15.8% (inactive)
O=C(NCCc1ccccc1)/C(=N\O)c1ccccc1,555,-5.6% (inactive),19.1% (inactive),182,1.61,-1.77,-0.308,13.9% (inactive),-0.404 (inactive),-8.5e-06 (inactive),0.00486 (inactive),inactive,2.81% (inactive)
O=C1CC(c2ccccc2)n2nc(NS(=O)(=O)c3ccccc3)nc2N1 (stereo unspecified),363,-12.1% (inactive),-108% (inactive),114,1.38,-0.224,-0.593,14.4% (inactive),-0.486 (inactive),-2.9e-05 (inactive),0.00519 (inactive),inactive,-8.7% (inactive)
CCOC(=O)C1=C(C)NC(=O)C1CC(=O)Nc1ccccc1 (stereo unspecified),377,-4.8% (inactive),-73.4% (inactive),139,-0.173,0.561,0.408,3.42% (inactive),-0.443 (inactive),-0.000122 (inactive),0.00567 (inactive),inactive,-5.87% (inactive)
CC(C)OC(=O)CCNc1n[nH]c(=O)[nH]c1=O,635,-4.3% (inactive),-4.4% (inactive),119,0.648,0.239,0.621,-4.27% (inactive),-0.499 (inactive),-0.000105 (inactive),0.00594 (inactive),inactive,-8.46% (inactive)
CC(NC(=O)Nc1ncccn1)(C(F)(F)F)C(F)(F)F,705,-8.4% (inactive),-9.7% (inactive),107,-2.34,2.27,-1.54,3.97% (inactive),-0.481 (inactive),-0.000112 (inactive),0.00693 (inactive),inactive,-10.4% (inactive)
Cc1cc(C)n(CC2CC(=O)N(c3ccc(F)c(Cl)c3)C2=O)n1 (stereo unspecified),460,-0.7% (inactive),-64.8% (inactive),111,-0.992,0.731,-1.56,-3.97% (inactive),-0.314 (inactive),1.8e-05 (inactive),0.00494 (inactive),inactive,-11.1% (inactive)
CCC(=O)NC1(C(F)(F)F)C(=O)Nc2c1c(=O)[nH]c(=O)n2Cc1ccco1 (stereo unspecified),652,-2.8% (inactive),-96.3% (inactive),167,-1.08,0.161,0.694,1.04% (inactive),-0.497 (inactive),-8.6e-05 (inactive),0.00505 (inactive),inactive,9.21% (inactive)
CCCOc1ccc(C2/C(=C(/O)c3ccccc3)C(=O)C(=O)N2CCCN(C)C)cc1OC (stereo unspecified),399,-2.9% (inactive),-92.3% (inactive),157,0.261,-0.731,-0.508,18.2% (inactive),-0.463 (inactive),-0.000127 (inactive),0.00492 (inactive),inactive,26.4% (inactive)
Nc1ccc2oc(-c3cc(Br)ccc3Cl)nc2c1,569,3.7% (inactive),-26.9% (inactive),171,0.555,-1.29,0.312,9.91% (inactive),-0.00932 (inactive),8.2e-06 (inactive),0.00586 (inactive),inactive,15.1% (inactive)
COc1ccc(C(=O)c2ccc(N3CCOCC3)cc2)c(OC)c1,624,-6.6% (inactive),-21.8% (inactive),99.4,-2.58,0.925,1.09,5.95% (inactive),-0.488 (inactive),-6.2e-05 (inactive),0.00684 (inactive),inactive,-11.4% (inactive)
COCCNc1nc2c(c(=O)n(C)c(=O)n2C)n1Cc1cccc(C(F)(F)F)c1,698,3% (inactive),-94.2% (inactive),95.8,0.711,-1.37,-0.346,7.93% (inactive),-0.559 (inactive),-8e-05 (inactive),0.00743 (inactive),inactive,36.2% (inactive)
CCc1nc2c(sc3nc(N4CCOCC4)c4c(c32)CC(C)(C)OC4)c(=O)o1,537,0.8% (inactive),-123% (inactive),140,-0.303,0.948,-1.15,3.42% (inactive),-0.479 (inactive),-8.3e-05 (inactive),0.00481 (inactive),inactive,-8.15% (inactive)
Cn1ccnc1C(O)c1ccc(OCc2ccccc2)cc1 (stereo unspecified),473,-1.1% (inactive),-18.4% (inactive),113,-3.29,1.73,-0.207,7.42% (inactive),-0.487 (inactive),-0.000123 (inactive),0.00541 (inactive),inactive,-11.2% (inactive)
CC(NC(=O)Nc1ccc(O)cc1)(C(F)(F)F)C(F)(F)F,709,-15.9% (inactive),-16.4% (inactive),151,-0.386,1.06,0.803,-3.95% (inactive),-0.461 (inactive),-4.3e-05 (inactive),0.00553 (inactive),inactive,0.534% (inactive)
CCn1c(SCC(=O)NCc2ccco2)nnc1-c1ccc(N)cc1,669,-1% (inactive),19.4% (inactive),189,-0.439,0.193,-0.177,-3.95% (inactive),-0.491 (inactive),-4.4e-05 (inactive),0.00557 (inactive),inactive,6.36% (inactive)
COc1ccc(OC)c(NS(=O)(=O)c2ccc(N3CCCC3=O)cc2)c1,645,24% (active),-344% (inactive),139,1.32,-0.903,-0.414,-3.97% (inactive),-0.465 (inactive),-0.000177 (inactive),0.00599 (inactive),inactive,14% (inactive)
OCCN=C(c1ccccc1)C12CN3CN(CN(C3)C1)C2,568,-5.7% (inactive),-133% (inactive),150,0.238,-2.23,0.262,15.4% (inactive),-0.48 (inactive),-2.2e-05 (inactive),0.0051 (inactive),inactive,7.41% (inactive)
Nc1ccc2oc(-c3ccccc3Cl)nc2c1,644,-0.2% (inactive),7.8% (inactive),145,0.0664,-0.553,-0.135,-7.67% (inactive),-0.136 (inactive),-5.7e-05 (inactive),0.00466 (inactive),inactive,26.6% (inactive)
COc1cc(S(=O)(=O)N2CCN(C)CC2)c(OC)cc1Br,616,13.9% (inactive),-43.1% (inactive),114,0.0206,-1.18,-0.865,1.63% (inactive),-0.424 (inactive),-3.6e-05 (inactive),0.00502 (inactive),inactive,21% (inactive)
Cc1cc(=O)oc2c(CN3CCC(C)CC3)c(O)c(Cl)cc12,654,-6.9% (inactive),-12% (inactive),171,0.311,0.013,0.217,1.12% (inactive),-0.0249 (inactive),4.3e-06 (inactive),0.00736 (inactive),inactive,-2.21% (inactive)
Cc1[nH]nc(-c2ccc(O)cc2O)c1Oc1ccccc1,565,-2.3% (inactive),-110% (inactive),175,1.43,-0.0429,-0.868,15.9% (inactive),-0.433 (inactive),-7e-05 (inactive),0.00505 (inactive),inactive,9.24% (inactive)
Cc1cccc(-c2nnc3n2N=C(c2ccccc2)CS3)c1,713,6.8% (inactive),-55.5% (inactive),169,0.462,-0.93,1.32,16.8% (inactive),-0.415 (inactive),-6.7e-05 (inactive),0.00492 (inactive),inactive,44.7% (inactive)
